Source: PubChem BioAssay (several laboratories)
Only some compounds are listed: those with a hit (about 9.3% of all), similar ones and a draw of the others.
D1 mod – D1 CRE-luciferase signal change, two-sided – cell-based, HEK293 D1, dopamine EC30, D1 allosteric modulator project, primary screen; dopamine EC30 potentiation; actives deviate in either direction; B-score at 10 µM; 5.9% of 58,000 active;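 active = luminescence count or its row- and column-corrected plate score outside the 99.7% band of the plate's sample wells, on either side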
DAT uptake mod – changed hDAT dopamine uptake under cocaine IC80, either direction, primary screen, cocaine antagonist project, cell-based, LLC-PK1 hDAT, [14C]-dopamine uptake, MLSMR; Sodium-dependent dopamine transporter (Homo sapiens), Q01959; 1.3% of 110,000 active; AID 449768, 2010; B-score at 10 µM; LLC-PK1 hDAT cells, [14C]-dopamine uptake with cocaine IC80; actives deviate in either direction;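 active = Z score or B-score, a plate-position-corrected score, falls beyond the plate's 99.7% confidence bounds, in either direction; inactive = both scores lie inside the 99.7% bounds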;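 note: scored against the spread of the other compound wells on the same plate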
Target sequence (Q01959 whole entry, looked up): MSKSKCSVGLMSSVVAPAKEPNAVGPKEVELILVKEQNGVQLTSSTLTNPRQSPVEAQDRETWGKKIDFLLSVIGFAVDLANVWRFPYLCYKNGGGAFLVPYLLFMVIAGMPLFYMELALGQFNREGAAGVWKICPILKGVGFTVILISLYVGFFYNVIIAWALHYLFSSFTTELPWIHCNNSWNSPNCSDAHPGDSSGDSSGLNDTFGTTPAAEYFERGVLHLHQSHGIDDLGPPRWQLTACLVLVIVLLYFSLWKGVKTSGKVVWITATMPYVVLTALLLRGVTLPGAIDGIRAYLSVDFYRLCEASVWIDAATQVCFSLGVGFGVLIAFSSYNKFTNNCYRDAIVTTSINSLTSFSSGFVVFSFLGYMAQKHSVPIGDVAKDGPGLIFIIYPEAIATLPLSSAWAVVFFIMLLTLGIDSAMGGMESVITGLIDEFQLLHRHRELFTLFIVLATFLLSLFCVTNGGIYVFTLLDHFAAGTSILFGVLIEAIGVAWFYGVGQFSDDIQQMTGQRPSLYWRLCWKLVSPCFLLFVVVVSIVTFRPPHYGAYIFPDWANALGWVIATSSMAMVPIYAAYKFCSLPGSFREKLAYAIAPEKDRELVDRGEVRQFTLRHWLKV
PostGolgi yeast – phenotypic screen on post-Golgi transport, primary screen | inhibition, % at 10 µM | post-Golgi transport phenotypic cell assay | AID 739, 2007 | 0.9% of 98,000 active;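 note: yeast cells grown in 1536-well plates; yeast grown about 18 h at 30C before absorbance read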
PostGolgi ctrl – growth inhibition of yeast control strain, primary screen, counter-screen for post-Golgi transport modulator project | 5% of 98,000 active | AID 738, 2007 | efflux-deficient yeast background strain, growth absorbance A615, 16 h | inhibition, % at 10 µM
tolC growth inh – growth inhibitors of E. coli tolC mutant, primary screen, strain BW25113 ΔtolC::kan, 384-well; OD615; growth inhibition, % at 10 µM (by protocol); 2.2% of 65,000 active; AID 573, 2007;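 active = growth inhibition at or above a cutoff equal to the mean over every tested compound plus 3 SD, cut at about 60% in these data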;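 note: growth measured after 20 h incubation at 37 °C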
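Test system: E. coli BW25113 ΔtolC::kan bacteria | Medium: Kanamycin-containing LB broth (50 µg/mL) | Dosing: One dose of 10 µM final | Times: 20 h incubation with compound, 37 °C | Detection: Optical density read at 615 nm | Read-out basis: Percent growth inhibition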
E coli WT exp – growth inhibitors of wild-type E. coli, primary screen, strain BW25113, expanded library, OD600; OD600 absorbance; growth inhibition, % at 100 µM; 0.15% of 98,000 active;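 active = growth inhibition above about 50% at one test dose, limit read from the data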;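 note: growth measured after 20 h incubation at 37 °C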
Numbers without * were called inactive; x = not tested or not shown. Cut-off read from the data, not from the text of the source, unless noted: active = inhibition above about 30%; inactive = the rest.

SMILES | D1 mod | DAT uptake mod | PostGolgi yeast | PostGolgi ctrl | tolC growth inh | E coli WT exp
Cc1c(C(=O)OCC(=O)N2CC(=O)Nc3ccccc32)oc2ccc(Br)cc12 | x | -0.66 | 4 | 2 | x | -2
COC(=O)Nc1ccc(S(=O)(=O)Nc2ccc(C)cc2)cc1 | x | 0.47 | 39* | 37* | x | 0
CCN(CC)C(=O)C1CCCN(c2ncnc3c2cnn3-c2cccc(C)c2)C1 (configuration not stated) | -1.7 | 3.3* | 2 | 12 | 15 | 5
O=C(OCc1ccc2c(c1)OCO2)c1cccc(S(=O)(=O)N2CCCCC2)c1 | x | -0.14 | -5 | 38* | x | -15
Cc1cc(NC(=O)CSc2nnc(C3COc4ccccc4O3)o2)no1 (configuration not stated) | 0.32 | -0.55 | 1 | 42* | -20 | -17
Clc1ccc(OCc2nnc(SCCN3CCCCC3)n2Cc2ccco2)cc1 | -2 | 3.3* | -1 | -5 | 24 | 2
CCN(CC)c1ccc(-c2nn3c(-c4ccccc4OC)nnc3s2)cc1 | -0.22 | 0.79 | 11 | 43* | 40 | -11
COc1cnc(-c2ccccn2)nc1Oc1ccc(Cl)c2ccccc12 | x | x | 24 | 63* | x | -1
Cc1nnc(C)n1/N=C/c1cc(Br)cc(Br)c1O | x | 1.9 | 4 | 11 | 2 | 51*
O=C(Cc1ccc(-c2ccccc2)cc1)NCCN1CCOCC1 | x | -0.7 | 2 | 7 | -15 | -3
N#Cc1c(-c2ccc(Cl)cc2)ccn2nc(CCC(=O)O)nc12 | x | 0.39 | 2 | 2 | x | 5
Cn1c(=O)c2c(nc(Sc3n[nH]c(N)n3)n2Cc2ccccc2Cl)n(C)c1=O | -0.042 | 1.2 | -8 | -2 | -1 | -4
COc1ccc(-c2csc(N3CCOCC3)n2)cc1OC | 13* | 0.88 | 2 | 26 | -2 | -2
Cc1cc(Nc2ccccc2)n(-c2ccccc2)n1 | 3.7 | 0.79 | -8 | 25 | 12 | 4
CC1CCCN(C(c2cccs2)c2nnnn2Cc2ccccc2)C1 (configuration not stated) | x | 0.042 | -2 | 19 | x | 0
COC(=O)c1ccc(Cn2c(O)c(N=O)c3ccccc32)o1 | x | -1.1 | -4 | 12 | 14 | -3
Cc1nc2sc(C(c3ccccc3)N3CCN(c4ccccc4F)CC3)c(O)n2n1 (configuration not stated) | -0.66 | -0.63 | 7 | 3 | 12 | 5
O=C(CSc1nc(-c2ccccc2)cs1)NC(=O)NCc1ccco1 | -0.35 | 0.84 | -4 | -4 | -5 | -9
Cc1nnc(C)n1/N=C/c1cc(Br)ccc1O | 1.2 | 0.97 | 3 | -1 | -10 | 8
CCOC(=O)c1c(N2C(=O)C3C4C=CC(O4)C3C2=O)sc2c1CCCC2 (configuration not stated) | 0.68 | x | -6 | 15 | 1 | -15
Cn1ncc2c1ncn1c(-c3ccccc3Cl)nnc21 | x | x | x | x | -23 | x
Cc1c(NS(=O)(=O)c2cccc(C(=O)NCc3ccc(Cl)cc3)c2)c(=O)n(-c2ccccc2)n1C | x | -0.17 | 10 | 31* | x | -2
O=C(CCn1c(=O)oc2ccccc21)NCc1cccs1 | 0.25 | -0.048 | x | x | -20 | x
Cc1nc2sc3c(c2c2nc(-c4ccco4)nn12)CC(C)(C)OC3 | -0.32 | x | x | x | -12 | x
CC1CCCCN1Cc1nc2c(c(=O)n(C)c(=O)n2C)n1Cc1cccc2ccccc12 (configuration not stated) | 0.01 | x | x | x | 8 | x
SMILES | D1 mod | DAT uptake mod | PostGolgi yeast | PostGolgi ctrl | tolC growth inh | E coli WT exp
CCn1c(C(=O)NCCCc2ccccc2)cc2sccc21 | -0.47 | x | x | x | 81* | x
Cc1ccc(NC(=O)C2CC=CCC2C(=O)N2CCCCC2)cc1 (configuration not stated) | 0.35 | -0.92 | 10 | -2 | -2 | 7
CCOc1ccc2nc(NC(=O)CN3CCC(n4nnc5cc(F)ccc54)CC3)sc2c1 | -0.69 | 4.3* | 10 | 34* | 79* | -13
O=C(Nc1cccnc1N1CCOCC1)c1cc2ccccc2oc1=O | 4.2* | x | x | x | -3 | x
Cc1c(C(=O)Nc2ccncc2)sc2nc(-c3ccccc3)cn12 | -4.5* | -0.01 | 5 | 4 | 2 | -18
Cc1nc2ccccc2c2oc(C(=O)NCc3ccccn3)cc12 | -3.7* | -0.031 | 11 | 0 | 15 | 0
C/C(=N\NC(=O)c1ccccc1O)C1C(=O)c2ccccc2C1=O | x | -3.7* | -1 | 9 | x | 9
CCCN(CC1CC1)c1nc(C)nc(Nc2c(Cl)cc(Cl)cc2Cl)c1Cl | x | 1.5 | x | x | x | x
CCCc1ccc(Oc2c(-c3ccc(O)c(C)c3O)n[nH]c2C)cc1 | 0.23 | 0.49 | 80* | 65* | 48 | 10
Cc1ccc(Nc2nc(N)nc(CSc3nc4ccccc4s3)n2)cc1 | x | x | 2 | 51* | x | -1
CCO[C@H]1OC(C(=O)NCc2ccccc2)=C[C@@H](C2CC2)[C@@H]1CCCO | x | 1.9 | x | x | x | x
COCCN1C(=O)c2oc3cc(C)c(C)cc3c(=O)c2C1c1cccc(O)c1 (configuration not stated) | 0.9 | 0.63 | x | x | 9 | x
CCOC(=O)c1c(N)sc(C(O)(C(F)(F)F)C(F)(F)F)c1-c1ccccc1 | x | -0.57 | 3 | 32* | x | 7
O=C(O)C1CC=CCC1C(=O)Nc1ccccc1 (configuration not stated) | x | 0.86 | 3 | 13 | x | -2
CCOC(=O)Cn1nnnc1C(CC)N(Cc1cccs1)Cc1cc2cc(C)ccc2[nH]c1=O (configuration not stated) | -0.1 | -0.25 | -2 | 16 | 14 | -15
CCOC(=O)C1=C(C)N(CCCC(=O)O)C(=O)NC1c1ccccc1OS(=O)(=O)c1ccc([N+](=O)[O-])cc1 (configuration not stated) | x | -0.07 | x | x | x | x
O=c1[nH]c2cccc(Cl)c2n(CCNc2ncc(C(F)(F)F)cc2Cl)c1=O | x | 0.73 | -1 | -9 | x | 5
CC(C)C(CO)NC(=O)CC(=O)NC(CO)C(C)C (configuration not stated) | 0.75 | -0.68 | -4 | 1 | -13 | -5
COc1ccccc1-n1c(SCC(=O)N2CCc3ccccc32)nc2c(c1=O)SCC2 | x | 1.2 | 9 | 6 | x | -9
O=C(CSc1nnc2scc(-c3ccccc3)n12)NCc1ccco1 | 2.5 | x | x | x | 9 | x
CS(=O)(=O)c1ccc(CNC(=O)C2(C(F)(F)F)C/C(=C\Cc3ccccc3)CCCO2)cc1 (configuration not stated) | x | 0.44 | x | x | x | x
O=C(Nc1nc(-c2cccs2)cs1)c1ccc(Cl)cc1 | x | 1.2 | -5 | 8 | x | -12
O=C(Nc1ccc(Cl)cc1)N1CCN(c2ccc3nnc(-c4ccc(F)cc4)n3n2)CC1 | 0.56 | 2.8* | -1 | 7 | 0 | 2
CN(Cc1ccccc1)C(NC(=O)c1ccccc1)C(Cl)(Cl)Cl (configuration not stated) | x | -0.68 | 9 | 35* | x | 1
